MC4R ag barr: MC4R agonists recruiting beta-arrestin, primary screen, cell-based, luminescence, agonist arm of biased-ligand search; Melanocortin receptor 4 (Homo sapiens), P32245; actives 0.98% (n = 360,000); U2OS MC4R beta-arrestin complementation; percent of melanotan II response, DMSO zero; activation, % at 8.9 µM; AID 540308, 2011;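 active = activation above a per-plate cutoff, the mean activation of sample wells on that plate plus 3 SD, cut at about 8% in these data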
FXN GAA850 act: FXN promoter activators, primary screen, cell-based, luciferase luminescence, HEK293 lucGAA850 | HEK293 lucGAA850 FXN promoter luciferase reporter, 24 h; percent of 10 µM SAHA response | activation, % at 6 µM | actives 0.56% (n = 360,000) | AID 540364, 2011;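 active = activation above the average of all compounds screened plus 3 SD, cutoff fixed separately per campaign, cut at about 7.5% in these data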;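 also: 0% = DMSO wells and 100% = 10 µM SAHA wells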
AHR activator: AHR activators, primary screen, cell-based, luminescence, luciferase reporter, human; AHR-responsive luciferase reporter cells; activation, % at 5 µM; actives 2.5% (n = 320,000); in the data active = activation above about 47%;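 also: 0% = vehicle wells and 100% = reference agonist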
HTR2A ag: mouse Htr2a agonists via beta-arrestin recruitment, primary screen, cell-based, luminescence | actives 0.66% (n = 360,000) | 5-hydroxytryptamine receptor 2A (Mus musculus), P35363 | activation, % at 7.6 µM | CHO-K1 mHTR2A beta-arrestin complementation; percent of 30 µM serotonin response;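 active = activation above a run cutoff, the mean activation of all tested compounds plus 3 SD, cut at about 14% in these data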;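 also: 0% = plate median of compound wells and 100% = 30 µM serotonin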
Target sequence (P35363 whole entry, looked up): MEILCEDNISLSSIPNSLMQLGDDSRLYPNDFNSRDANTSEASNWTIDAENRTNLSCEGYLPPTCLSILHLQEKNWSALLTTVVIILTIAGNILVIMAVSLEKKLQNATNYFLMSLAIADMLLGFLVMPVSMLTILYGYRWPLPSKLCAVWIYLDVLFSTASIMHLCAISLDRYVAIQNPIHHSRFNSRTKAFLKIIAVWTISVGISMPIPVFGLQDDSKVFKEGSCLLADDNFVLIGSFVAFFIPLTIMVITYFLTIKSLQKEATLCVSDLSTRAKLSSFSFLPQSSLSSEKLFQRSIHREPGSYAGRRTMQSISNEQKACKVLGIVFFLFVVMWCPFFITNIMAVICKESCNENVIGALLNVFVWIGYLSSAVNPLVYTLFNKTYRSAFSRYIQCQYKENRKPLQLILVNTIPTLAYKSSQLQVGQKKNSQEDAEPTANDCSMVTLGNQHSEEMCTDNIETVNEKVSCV
MC4R antagonist: MC4R antagonists of cAMP signaling, primary screen, cell-based, TR-FRET, antagonist arm of biased-ligand search; actives 0.48% (n = 360,000); inhibition, % at 6.5 µM; MC4R-expressing cells, MTII-stimulated cAMP, LANCE TR-FRET; Melanocortin receptor 4 (Homo sapiens), P32245;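 active = inhibition above its plate's cutoff, the mean of tested wells on that plate plus 3 SD, cut at about 29% in these data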;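 also: 0% = Melanotan II alone and 100% = Melanotan II plus saturating MCL0020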
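Assay system: U2OS-MC4R stable cell line; Also added: Melanotan II; Technique: Eu-cAMP/anti-cAMP TR-FRET, emission 671 nm; Times: 30-min compound, 1-h challenge, 1-h detection, room temperature.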
Starred values were filed as active, the others as inactive; · = not tested or not shown. A selection: hits, their analogues and other compounds. The true share with any hit is near 4.7%.

SMILES | MC4R ag barr | FXN GAA850 act | AHR activator | HTR2A ag | MC4R antagonist
Nc1c(C(=O)N/N=C/c2ccccc2Cl)oc2nc(-c3ccccc3)cc(-c3ccco3)c12 | -2.2 | 3.0 | 49.9* | -2.5 | 4.8
CCn1c(SCC(=O)Nc2nc(C)c(C)s2)nc2cccnc21 | -2.2 | 2.1 | 52.4* | 0.5 | 8.1
Cc1ccsc1C(=O)Nc1ccc(O)c(-c2nc3ccccc3s2)c1 | 5.7 | 1.1 | 46.1 | -1.1 | -0.2
NC(=O)CCn1c(C(=O)c2cc(Cl)c(N)c(Cl)c2)c2ccccc2[n+]1[O-] | 0.4 | 2.3 | 76.3* | 10.1 | -6.0
CC(C)(C)OC(=O)Nc1ccccc1-n1nnnc1C(C(=O)c1ccc(F)cc1)N1CCOCC1 (centres undefined) | · | · | · | 5.1 | ·
COc1ccc(/C=N/Nc2nnc(C)n2N)cc1OC | -1.3 | -0.2 | 7.0 | 0.2 | 5.1
O=C(Nc1nccc(-c2cccs2)n1)c1cccs1 | -1.0 | 1.5 | 48.1* | 1.1 | 12.0
CC(C)N(C(=O)CSc1ccc(S(=O)(=O)N2CCCCC2)cn1)c1ccccc1 | -2.7 | 0.2 | -0.7 | -7.9 | 6.3
COc1ccc2cc(C(=O)N3CCc4ccccc43)[nH]c2c1 | 2.2 | 3.7 | 82.4* | 8.5 | 6.1
CC(=O)c1c(C)[nH]c(-c2ccccc2)nc1=S | -0.1 | 3.2 | 65.6* | 5.0 | -2.3
Cc1cc(C)c(C)c(OCC(O)CN2CCN(c3ccccn3)CC2)c1 (centres undefined) | -1.4 | 0.5 | 1.4 | 12.1 | 5.4
CCOC(=O)N1CCc2c(sc3c2C(=O)NC(c2ccccc2)N3)C1 (centres undefined) | 9.0* | 0.9 | 18.7 | 1.1 | 10.7
Cc1cc(S(=O)(=O)NCC(c2ccc3c(c2)OCO3)N2CCOCC2)ccc1F (centres undefined) | -1.5 | 0.7 | 3.1 | -2.1 | 7.4
COc1ccc(C(C(=O)NC2CCCCC2)N(C(=O)CCl)c2cccc(Cl)c2)cc1 (centres undefined) | 25.1* | -17.0 | -0.8 | 9.6 | 0.9
CCc1nc2oc3ccccc3c(=O)c2c(=O)n1-c1ccc(C)cc1 | 0.2 | 3.5 | 64.0* | 1.6 | -4.1
O=C(/C=C/c1ccc(Br)o1)Nc1nnc(C2CC2)s1 | · | · | 66.0* | · | ·
CCCOCC(O)CC(Cc1ccccc1)C(=O)NN (centres undefined) | 1.4 | 1.2 | 4.4 | -1.7 | 5.7
C=C(C)C1CC=C(C)/C(=N\NC(=S)Nc2ccc(C)cc2)C1 (centres undefined) | 0.5 | 1.6 | 48.0* | -3.1 | 5.6
Oc1ccc(Cl)cc1CNc1cnc2ccccc2c1 | 3.6 | -0.8 | 2.6 | -5.4 | 14.2
CCOC(=O)c1[nH]c(C)c(C(=O)N(C)C)c1C | 1.0 | -1.6 | 0.8 | -4.0 | 17.5
Cc1ccc(S(=O)(=O)CCC(=O)Nc2nc(C(C)(C)C)cs2)cc1 | -1.4 | 1.2 | -0.1 | -2.2 | 6.2
COc1ccc2c(C)cc(SCC(=O)NC3CCCC3)nc2c1 | -2.0 | -1.0 | 17.3 | -2.8 | 0.8
CCCCC1SC(N)=NC1=O (centres undefined) | -1.5 | 0.3 | · | 2.1 | 3.0
Cc1ccccc1C(=O)N=c1sccn1C | -1.9 | -0.7 | 6.8 | 3.5 | -5.7
Cc1onc(-c2ccccc2)c1-c1nnc(COC(=O)c2ccc(O)cc2)o1 | 0.9 | 2.2 | · | -3.8 | 13.7
SMILES | MC4R ag barr | FXN GAA850 act | AHR activator | HTR2A ag | MC4R antagonist
CC(C)(C)C(=O)[C@@H]1[C@@H]2C(=O)N(C3CCCCC3)C(=O)[C@@H]2[C@H]2c3ccccc3C=CN12 | -0.6 | 7.4 | 92.6* | 3.5 | 2.6
O=C(Nc1ccc(-c2nc3ccccc3s2)cc1)C1=COCCO1 | -0.2 | 0.5 | 50.0* | -0.6 | -0.6
O=C(N/N=C/c1ccc[nH]1)c1cc(-c2ccc(Cl)cc2)nc2ccccc12 | -1.1 | -1.2 | 48.5* | -12.9 | -3.0
COCCn1c(SCC(=O)Nc2ccc(F)cc2)nc2c([nH]c3ccccc32)c1=O | -1.5 | 0.4 | 13.7 | 0.1 | 12.8
N#Cc1cccc(C2CC(OCCF)=CC(=O)O2)c1 (centres undefined) | · | · | · | 1.4 | ·
Cc1cc(C)nc(SCC(=O)N2CCc3ccccc32)n1 | 0.8 | 3.9 | 72.8* | -3.9 | 0.8

Screens deposited in PubChem BioAssay by The Scripps Research Institute Molecular Screening Center.
